≈ marks a conversion by molar mass, not a printed value.

Test [1] concerns Staphylococcus aureus. The test is described as follows: Antimicrobial activity against methicillin-resistant Staphylococcus aureus CM05 by broth microdilution method. Format: functional. The method, boiled down: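 Clinical MRSA strain CM05. MICs determined by broth microdilution following accepted recommendations.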
(In general: Broth dilution looks for growth in wells or tubes with falling amounts of substance.)

In test [2] the test system is Staphylococcus aureus. Kind of test: Antimicrobial activity against Staphylococcus aureus RN4220 harboring plasmid MS2 by broth microdilution method. The class given is functional. The method, boiled down: (§1)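 S. aureus RN4220 carrying the relevant shuttle plasmid, introduced by electroporation and selected on LB agar with 10 µg/ml chloramphenicol. MICs by broth microdilution per accepted recommendations. Disk diffusion: ca. 10^7 cells in 4 ml 0.6% soft agar over 1.5% LB agar with 10 µg/ml chloramphenicol. Paper disks (5 mm) held 20 µg erythromycin or 30 µg florfenicol. Plates incubated overnight at 37°C and photographed.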

Test [3] deals with Staphylococcus aureus. The test is described as follows: Antimicrobial activity against cfr-deficient Staphylococcus aureus RN4220 harboring erm(B) gene by broth microdilution method. Format: functional. A digest of the protocol: as §1
Test [4] has as its system Staphylococcus aureus. Kind of test: Antimicrobial activity against erm(B)-deficient Staphylococcus aureus RN4220 harboring cfr gene by broth microdilution method. The class given is functional. The method, boiled down:
as §1

The test system of test [5] is Staphylococcus aureus. The test is described as follows: Antimicrobial activity against Staphylococcus aureus RN4220 harboring erm(B) and cfr gene by broth microdilution method.
For test [6], the system named is Staphylococcus aureus. Kind of test: Antimicrobial activity against erm(B) and cfr-deficient Staphylococcus aureus RN4220 harboring plasmid LI50 by broth microdilution method.
Test [7] concerns Staphylococcus aureus. Kind of test: Antimicrobial activity against Staphylococcus aureus RN4220 harboring plasmid LI50 by broth microdilution method. The class given is functional. The method, boiled down:
as §1

Test [8] deals with Staphylococcus aureus. Kind of test: Antimicrobial activity against methicillin-resistant Staphylococcus aureus RN4220 harboring erm(B) and cfr gene assessed as modification of A2503 site in 23S rRNA. Format: functional.
Test [9] concerns Staphylococcus aureus. Kind of test: Antimicrobial activity against methicillin-resistant Staphylococcus aureus CM05 assessed as modification of A2503 site in 23S rRNA. The class given is functional.
The subject of test [10] is Staphylococcus aureus. The test is described as follows: Antimicrobial activity against Staphylococcus aureus RN4220 harboring cfr gene with mutagenized first codon CAG. The class given is functional. A digest of the protocol: as §1
For test [11], the system named is Staphylococcus aureus. Kind of test: Antimicrobial activity against methicillin-resistant Staphylococcus aureus RN4220 harboring erm(B) and cfr gene assessed as modification of A2058 site in 23S rRNA. The class given is functional.
Test [12] deals with Staphylococcus aureus. The test is described as follows: Antimicrobial activity against Staphylococcus aureus RN4220 harboring erm(B) promoter-deficient plasmid MS2 by broth microdilution method.
Test [13] concerns Staphylococcus aureus. Kind of test: Antimicrobial activity against Staphylococcus aureus RN4220 harboring cfr gene with mutagenized second codon CAG. The class given is functional. The method, boiled down:
as §1

Test [14] has as its system Staphylococcus aureus. The test is described as follows: Antimicrobial activity against methicillin-resistant Staphylococcus aureus CM05 assessed as modification of A2058 site in 23S rRNA. Format: functional.

By MIC is commonly meant the lowest concentration that inhibits growth of the organism. A high value points to a need for much substance. As for `O=C(N[C@H](CO)[C@H](O)c1ccc([N+](=O)[O-])cc1)C(Cl)Cl` [CHLORAMPHENICOL], the MIC with Staphylococcus aureus [1] came out at 64 mg/L (≈ 198 µM).
With `CCC[C@@H]1C[C@@H](C(=O)N[C@@H]([C@H]2O[C@H](SC)[C@H](O)[C@@H](O)[C@H]2O)[C@H](C)Cl)N(C)C1` [CLINDAMYCIN], the MIC against Staphylococcus aureus [2] was above 1020 mg/L; in the test on Staphylococcus aureus [3], above 1020 mg/L; with Staphylococcus aureus [4], 1020 mg/L (≈ 2410 µM); in the test on Staphylococcus aureus [1], above 1020 mg/L; in the test with Staphylococcus aureus [5], above 1020 mg/L; with Staphylococcus aureus [6] it was below 1 mg/L. In the test on Staphylococcus aureus [7], this compound displayed an MIC below 1 mg/L.
`CC[C@H]1OC(=O)[C@H](C)[C@@H](O[C@H]2C[C@@](C)(OC)[C@@H](O)[C@H](C)O2)[C@H](C)[C@@H](O[C@@H]2O[C@H](C)C[C@H](N(C)C)[C@H]2O)[C@](C)(O)C[C@@H](C)C(=O)[C@H](C)[C@@H](O)[C@]1(C)O` [ERYTHROMYCIN]: the MIC in the test on Staphylococcus aureus [2] was above 1020 mg/L; against Staphylococcus aureus [1] it was above 1020 mg/L; in the test on Staphylococcus aureus [10], above 1020 mg/L; against Staphylococcus aureus [5] it was above 1020 mg/L; in the test on Staphylococcus aureus [12], 0.5 mg/L (≈ 0.681 µM); against Staphylococcus aureus [13], above 1020 mg/L. Moreover, the MIC against Staphylococcus aureus [6] and in the test with Staphylococcus aureus [7] was 0.5 mg/L (≈ 0.681 µM) in each case. For the same compound, the Activity in the test on Staphylococcus aureus [8] was 11%; in the test on Staphylococcus aureus [9], 27%; with Staphylococcus aureus [11], 23%; in the test with Staphylococcus aureus [14] it was 35%.
As to `CS(=O)(=O)c1ccc([C@@H](O)[C@@H](CF)NC(=O)C(Cl)Cl)cc1` [FLORFENICOL], the minimum inhibitory concentration (MIC) was determined as 128 mg/L (≈ 357 µM) against Staphylococcus aureus [2]; 128 mg/L (≈ 357 µM) against Staphylococcus aureus [10]; 128 mg/L (≈ 357 µM) in the test with Staphylococcus aureus [5]; 4 mg/L (≈ 11.2 µM) against Staphylococcus aureus [12]; 4 mg/L (≈ 11.2 µM) against Staphylococcus aureus [13]; 4 mg/L (≈ 11.2 µM) with Staphylococcus aureus [6]. The compound also displayed an MIC in the test with Staphylococcus aureus [7] of 4 mg/L (≈ 11.2 µM). In addition, the Activity with Staphylococcus aureus [8] is on record as 16%; with Staphylococcus aureus [9], 20%; in the test on Staphylococcus aureus [11], 20%; with Staphylococcus aureus [14], 32%.
Regarding `CO[C@@H]1[C@@H](O[C@@H]2O[C@H](C)[C@@H](O[C@H]3C[C@@](C)(O)[C@@H](OC(=O)CC(C)C)[C@H](C)O3)[C@H](N(C)C)[C@H]2O)[C@@H](CC=O)C[C@@H](C)[C@@H](O)/C=C/C=C/C[C@@H](C)OC(=O)C[C@H]1OC(C)=O` [JOSAMYCIN], the MIC against Staphylococcus aureus [3] was above 2000 mg/L; against Staphylococcus aureus [4] it was 64 mg/L (≈ 77.3 µM); in the test with Staphylococcus aureus [5], above 2000 mg/L; with Staphylococcus aureus [6] it was 1 mg/L (≈ 1.21 µM).
Turning to `CC(=O)NC[C@H]1CN(c2ccc(N3CCOCC3)c(F)c2)C(=O)O1` [LINEZOLID], the MIC in the test on Staphylococcus aureus [1] worked out at 8 mg/L (≈ 23.7 µM).
Turning to `C=C[C@]1(C)C[C@@H](OC(=O)CSCCN(CC)CC)[C@]2(C)[C@H](C)CC[C@]3(CCC(=O)[C@H]32)[C@@H](C)[C@@H]1O` [TIAMULIN], the MIC came out at 128 mg/L (≈ 259 µM) against Staphylococcus aureus [2], 512 mg/L (≈ 1040 µM) against Staphylococcus aureus [1] and 1 mg/L (≈ 2.03 µM) against Staphylococcus aureus [7].
Consider `CC[C@H]1OC(=O)C[C@@H](O)[C@H](C)[C@@H](O[C@@H]2O[C@H](C)[C@@H](O[C@H]3C[C@@](C)(O)[C@@H](O)[C@H](C)O3)[C@H](N(C)C)[C@H]2O)[C@@H](CC=O)C[C@@H](C)C(=O)/C=C/C(C)=C/[C@@H]1CO[C@@H]1O[C@H](C)[C@@H](O)[C@@H](OC)[C@H]1OC` [TYLOSIN], for which the MIC in the test on Staphylococcus aureus [2] is above 1020 mg/L; against Staphylococcus aureus [3], 2000 mg/L (≈ 2180 µM); in the test on Staphylococcus aureus [4] it was 2 mg/L (≈ 2.18 µM); in the test with Staphylococcus aureus [5] it was 6000 mg/L (≈ 6550 µM); against Staphylococcus aureus [6], 1 mg/L (≈ 1.09 µM); against Staphylococcus aureus [7] it was 2 mg/L (≈ 2.18 µM).
For SPIRAMYCIN, the values for the MIC against Staphylococcus aureus [3] and against Staphylococcus aureus [4] were above 4000 mg/L and 128 mg/L, respectively.

Values taken from ChEMBL document CHEMBL1255328, “Transcriptional and translational control of the mlr operon, which confers resistance to seven classes of protein synthesis inhibitors” (2008).
